Test results: the M2OR odorant receptor database

These compounds were tested on T1, A0A140T8K0. Settings: stereoisomer not certain.
T1 sequence (whole entry): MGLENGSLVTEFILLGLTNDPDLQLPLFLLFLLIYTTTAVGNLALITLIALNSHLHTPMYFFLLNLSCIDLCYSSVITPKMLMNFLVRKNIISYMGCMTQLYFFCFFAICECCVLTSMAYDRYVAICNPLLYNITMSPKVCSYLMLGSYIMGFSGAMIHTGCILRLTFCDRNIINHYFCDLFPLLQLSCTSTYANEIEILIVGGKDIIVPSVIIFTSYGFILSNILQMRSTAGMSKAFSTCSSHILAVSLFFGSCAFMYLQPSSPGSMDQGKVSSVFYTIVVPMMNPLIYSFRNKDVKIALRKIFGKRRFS
Outline: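 Transient luciferase assays in mammalian cell lines were common, though methods varied by source. The values come from published papers and their supplementary material, with extra details from the original authors when needed. Responsive refers to a measured signal the original authors judged statistically different from baseline, and non-responsive (inactive) to the remainder.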
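Further: active if original authors judged signal statistically different from baseline.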

Odorant receptor agonist call, inactive:
CC1CCC(C(C)C)C(=O)C1 (configuration not stated)
Cc1ccc(C(C)C)cc1
CCCCCCC=CC=O
O=C([O-])CCCCCCCC(=O)[O-].[H+].[H+]
OCCc1ccccc1
C=CC(C)=CCC=C(C)CCC=C(C)C
CCc1ccccc1O
O=C(O)C1CCC1
CCc1occc(=O)c1O
C1CCOC1
CC(CC=O)CCCC(C)(C)O (configuration not stated)
C=C1C2CCC(C2)C1(C)C (configuration not stated)
CC(C)=CCCC(C)=CCOC(=O)C(C)C
C=C(C)C1CCC2(C)OC2C1 (configuration not stated)
CCSSCC
CC1CC=CCCCCCCCCCC(=O)C1 (configuration not stated)
CCCCCCCOC(=O)C(C)C
CC=C(C)C=O
C=CC(=C)CCC=C(C)CCC=C(C)C
c1ccc2ncccc2c1
CC(=O)OCCc1ccccc1
CCc1ccc(O)cc1
CCCCCCCCCC=CC=O
O=C([O-])CCCCCCC(=O)[O-].[H+].[H+]
C=CC(=O)CCCCC
Cc1ccccc1OC(=O)C(C)C
CCCCCC(=Cc1ccccc1)C(OC)OC
CC=Cc1ccc(OC)cc1
CCCCCOC(=O)CCC
CCCCCCC(C)O (configuration not stated)
CCCC=O
CCC=CCCC=CC=O
CCCCCCCCCCOC(C)=O
CC(C)CS
Cc1occc1SSc1ccoc1C
CCCCCC=CCCC=O
CNc1ccccc1C(=O)OC
